A selection: hits, their analogues and other compounds. The true share with any hit is near 2.9%.
TRPC4 PAM: positive allosteric modulators of TRPC4, primary screen, cell-based, mouse TRPC4beta, HEK293 mu-opioid, Fluo-4 calcium. Short transient receptor potential channel 4 (Mus musculus), Q9QUQ5. B-score at 10 µM. DAMGO EC20, Fluo-4 Ca2+ flux; active compounds read high. 310,000 tested, 0.42% active;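 active = B-score of calcium response area above 5 SD of library B-scores, with initial fluorescence ratio within 5 SD of library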
TRPC4 inh: inhibitors of mouse TRPC4 channel, primary screen, Fluo4 calcium, HEK293 TRPC4beta/mu-opioid cells; DAMGO-evoked Fluo4 calcium flux; active compounds read low; B-score at 10 µM; 300,000 tested, 0.39% active; AID 2247, 2010;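 active = B-score over 3 SD under the library average, no early fluorescence shift, positive overall ratio signal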
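Assay system: HEK293 cells with stable TRPC4beta plus mu-opioid receptor expression. Dosing: single dose. Measured by: Fluo4 Ca2+ flux fluorescence. Also added: DAMGO in two steps, submaximal then maximal. Read-out: B score from integrated Fluo4 fluorescence ratio.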
TRPC6 act: mouse TRPC6 channel activators, primary screen, cell-based, HEK293, membrane potential dye; HEK293-TRPC6 membrane potential dye fluorescence; active compounds read high; B-score at 10 µM; Short transient receptor potential channel 6 (Mus musculus), Q61143; 310,000 tested, 0.13% active;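 active = B-score of the integrated fluorescence ratio above library mean plus 3 SD, and starting fluorescence ratio within library mean plus 5 SD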;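 note: higher score means more depolarization so channel activation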
TRPC4 act: activators of mouse TRPC4 channel, primary screen, Fluo4 calcium, HEK293 TRPC4beta/mu-opioid cells. Short transient receptor potential channel 4 (Mus musculus), Q9QUQ5. Fluo4 calcium fluorescence; active compounds read high. B-score at 10 µM. 310,000 tested, 0.49% active. AID 2237, 2010;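 active = B-score above 5 SD of library B-scores, and initial fluorescence ratio not above library mean plus 5 SD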;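 note: positive B-score marks a calcium rise read as TRPC4 activation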
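Material: TRPC4beta and mu-opioid receptor HEK293 stable cells | Incubation: 45 min room-temperature Fluo4 loading, 110 s read | Detection: Kinetic Fluo4 calcium fluorescence | Measure: Integrated baseline-normalised fluorescence ratio, converted to per-well B score | Benchmarks: Low control buffer alone, high control maximal DAMGO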
Kir21 block: inhibitors of mouse Kir2.1 inward-rectifier potassium channel. Inward rectifier potassium channel 2 (Mus musculus), P35561. HEK293-Kir2.1, FluxOR thallium flux fluorescence; active compounds read low. B-score at 10 µM. 310,000 tested, 0.85% active;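 active = fluorescence ratio B-score at or below minus 3 SD of library scores, with starting-brightness B-score within 2 SD, cut at about -4.2 in these data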;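 note: channel flux triggered by added potassium and thallium sulfate stimulus; B-score of peak minus minimum fluorescence over baseline after thallium stimulus; more negative B-score means stronger Kir2.1 block with less thallium influx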
Target sequence (P35561 whole entry, looked up): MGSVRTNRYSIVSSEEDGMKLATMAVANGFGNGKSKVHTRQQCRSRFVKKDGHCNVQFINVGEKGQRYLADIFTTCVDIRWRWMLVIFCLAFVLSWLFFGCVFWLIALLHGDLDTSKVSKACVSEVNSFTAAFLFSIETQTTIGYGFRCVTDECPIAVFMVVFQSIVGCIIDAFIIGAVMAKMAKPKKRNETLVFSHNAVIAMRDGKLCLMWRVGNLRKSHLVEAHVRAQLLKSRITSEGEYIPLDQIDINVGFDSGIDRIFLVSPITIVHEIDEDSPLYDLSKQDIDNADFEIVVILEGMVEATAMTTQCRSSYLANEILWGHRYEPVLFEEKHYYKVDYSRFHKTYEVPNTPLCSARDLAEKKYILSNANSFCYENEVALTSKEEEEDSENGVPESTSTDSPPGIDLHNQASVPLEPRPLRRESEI
TRPC6 inhibitor: mouse TRPC6 channel inhibitors, primary screen, cell-based, HEK293, membrane potential dye; ACh-evoked depolarization; active compounds read low; Short transient receptor potential channel 6 (Mus musculus), Q61143; AID 2553, 2010; B-score at 10 µM; 310,000 tested, 1.1% active;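 active = B-score under library mean minus 3 SD, initial fluorescence not abnormally high, positive integrated signal ratio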;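 note: B-score derived from integrated fluorescence ratio over the kinetic read; more negative B-score means stronger inhibition of depolarization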
TRPC4 sel inh 2: mouse TRPC4 off-target activity of TRPC6 inhibitors, second screen; inhibition, % at 10 µM; 920 tested, 42% active; HEK293 TRPC4/MOR, membrane potential dye fluorescence; channel activated by saturating DAMGO dose; shares compounds with TRPC6 inhibitor;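 active = compounds whose fluorescence signal differed from control wells by over 3 SD, either direction, in both duplicate plates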
TRPC4 spec: mouse TRPC4 modulation by TRPC6 hits, confirmation, selectivity assay for TRPC6 inhibitor project, cell-based, HEK293 TRPC4/mu-opioid, membrane potential dye | membrane potential fluorescence | shares compounds with TRPC6 inhibitor | AID 2777, 2010 | activity change, negative = inhibition, % at 10 µM | 920 tested, 61% active;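 active = rise or fall in signal beyond 3 SD of buffer-only wells in both replicate plates, either sign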;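 note: integrated kinetic ratio of fluorescence range over baseline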
HEK293 MPD ctr 2-1: nonspecific membrane potential effects, parental HEK293, confirmation, counter-screen for TRPC6 inhibitor project, cell-based, second counter screen; signal change vs control, % at 10 µM; shares compounds with TRPC6 inhibitor; 920 tested, 31% active; parental HEK293 membrane potential dye fluorescence; maximal acetylcholine challenge after compound addition;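 active = membrane potential signal moving either way by over 3 SD of the maximum-effect control, in both duplicate plates, meaning non-specific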
HEK293 MPD ctr-1: membrane potential modulation in parental HEK293, confirmation, counter-screen for TRPC6 inhibitor project, cell-based; membrane potential signal change, % at 10 µM; AID 2780, 2010; shares compounds with TRPC6 inhibitor; 920 tested, 60% active; parental HEK293 membrane potential dye fluorescence;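 active = membrane potential signal shifting up or down by more than 3 SD of buffer-only wells, on both duplicate plates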
HEK293 MPD ctr-2: parental HEK293 membrane potential modulation, confirmation, counter-screen for TRPC6 modulator project, cell-based. shares compounds with TRPC6 inhibitor. membrane potential dye fluorescence. membrane potential signal change, % at 10 µM. 2,400 tested, 51% active. AID 488924, 2010;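 active = membrane potential signal moves up or down beyond 5 SD from buffer-only wells, on both duplicate plates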
HEK293 MPD ctr 2-2: parental HEK293 nonspecific activity of TRPC6 modulators, second screen; membrane potential dye fluorescence; after compound, maximal acetylcholine stimulation; AID 488926; inhibition, % at 10 µM; 2,400 tested, 14% active; shares compounds with TRPC6 inhibitor;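 active = membrane potential signal drops by more than 5 SD from the mean control signal, in both duplicate plates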
TRPC4 ctr mod: TRPC4 modulation by TRPC6 hit compounds, confirmation, selectivity assay for TRPC6 modulator project, cell-based, HEK293 TRPC4/mu-opioid, membrane potential dye, mouse. 2,400 tested, 69% active. membrane potential fluorescence. shares compounds with TRPC6 inhibitor. percent change from control (negative = decrease, positive = increase), % at 10 µM. AID 488927, 2010;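 active = membrane potential signal moved up or down beyond 5 SD of buffer control wells, in both duplicate plates, actives on both sides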
TRPC4 ctr inh 2: second check of whether TRPC6 modulators also affect mouse TRPC4; shares compounds with TRPC6 inhibitor; AID 488928; inhibition, % at 10 µM; HEK293 TRPC4/mu-opioid, membrane potential dye fluorescence; stimulated with maximal-effect DAMGO; 2,400 tested, 55% active;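 active = drop in membrane potential signal beyond 5 SD of the control wells in both duplicate plates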;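 note: TRPC4 counter screen for TRPC6 hits run under conditions tuned for TRPC6 not TRPC4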
TRPC6 inh conf: mouse TRPC6 channel inhibitors, confirmation, HEK293 cells, membrane potential dye, duplicate. shares compounds with TRPC6 inhibitor. ACh-evoked depolarization. 3,300 tested, 43% active. AID 488960, 2010. inhibition, % at 10 µM;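 active = fluorescence ratio falls more than 5 SD below the full-stimulation control mean, in both duplicate runs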;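 note: integrated fluorescence ratio of peak minus minimum over baseline after agonist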
TRPC6 act conf: mouse TRPC6 channel activators, confirmation, HEK293 cells, membrane potential dye, duplicate. activation, % at 10 µM. HEK293-TRPC6 membrane potential dye fluorescence, FDSS. 2,800 tested, 11% active. AID 488961, 2010. shares compounds with TRPC6 inhibitor;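 active = ratio signal rise beyond 5 SD above unstimulated control wells' mean, seen in both duplicate runs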
Each line names hits and unclear results; the compound was inactive in the other large screens (follow-up assays come after a bar, where shown).

CC1(C)CN=c2s/c(=C\c3ccc(Cl)cc3)c(=O)n2C1	TRPC4 PAM 16, TRPC6 inhibitor -7.3 | TRPC4 sel inh 2 54% | TRPC4 spec -10% | HEK293 MPD ctr 2-1 inactive | HEK293 MPD ctr-1 inactive | TRPC6 inh conf inactive | TRPC6 act conf inactive
Cc1ccc(NC(=O)c2sc3nc(C)nc(N4CCN(c5ccccn5)CC4)c3c2C)c(C)c1	none
CCOC(=O)c1cccc(NC(=O)c2c(NCc3ccccc3)[nH]c(=O)[nH]c2=O)c1	none
Oc1ccccc1-c1nc(NCc2ccco2)c2ccccc2n1	none
CSc1ccc(S(=O)(=O)N2CCN(Cc3ccc4c(c3)OCO4)CC2)cc1	TRPC6 inhibitor -5 | HEK293 MPD ctr-2 inactive | HEK293 MPD ctr 2-2 inactive | TRPC4 ctr mod inactive | TRPC4 ctr inh 2 inactive | TRPC6 inh conf 40% | TRPC6 act conf inactive
COc1c(Br)cc(Br)cc1C(=O)Nc1ccccc1N1CCCC1	none
O=C(NCC(c1ccco1)N1CCc2ccccc2C1)C(=O)Nc1cc(F)ccc1F (stereo unspecified)	none
O=C(O)CCC(=O)N1CCN(Cc2ccc3c(c2)OCO3)CC1	TRPC6 inhibitor -6.8 | TRPC4 sel inh 2 inactive | TRPC4 spec inactive | HEK293 MPD ctr 2-1 inactive | HEK293 MPD ctr-1 inactive | TRPC6 inh conf inactive | TRPC6 act conf inactive
O=C(NCCCN1CCOCC1)C1COc2ccccc2O1 (stereo unspecified)	none
C=CCOc1ccnc(-c2ccccc2)n1	none
CCOC(=O)c1c(NC(=O)/C=C/C(=O)O)sc(C)c1-c1ccc(C(C)(C)C)cc1	TRPC4 inh -10, TRPC6 act 14 | HEK293 MPD ctr-2 inactive | HEK293 MPD ctr 2-2 inactive | TRPC4 ctr mod 18% | TRPC4 ctr inh 2 50% | TRPC6 inh conf inactive | TRPC6 act conf 30%
COc1cccc(-c2nc(C(=O)NCCCN3CCOCC3)cc3c2[nH]c2ccccc23)c1	TRPC6 inhibitor -7.28 | TRPC4 sel inh 2 inactive | TRPC4 spec -10.1% | HEK293 MPD ctr 2-1 inactive | HEK293 MPD ctr-1 -158.5% | TRPC6 inh conf inactive | TRPC6 act conf inactive
C=Cn1cc[n+](CC(=O)c2ccc(Br)cc2)c1	none
CCCc1c(C(=O)Nc2cc(C)on2)cnn1-c1ccccc1	none
O=S(=O)(/C=C/c1ccccc1)Nc1cccc(S(=O)(=O)NC2=NCCC2)c1	none
C[N+](C)(C)C/C=C1/COCO1	TRPC6 inhibitor -6.7 | TRPC4 sel inh 2 inactive | TRPC4 spec 0.5% | HEK293 MPD ctr 2-1 inactive | HEK293 MPD ctr-1 0.3% | TRPC6 inh conf inactive
Fc1cccc(Cl)c1C1Nc2cccc3cccc(c23)N1	none
Cc1cc(C)nc(/N=C(\N)Nc2ccc(SC(F)F)cc2)n1	TRPC4 act 43, TRPC6 inhibitor -6.4 | HEK293 MPD ctr-2 -132% | HEK293 MPD ctr 2-2 inactive | TRPC4 ctr mod -23% | TRPC4 ctr inh 2 48% | TRPC6 inh conf inactive | TRPC6 act conf inactive
CCOc1ccccc1N1CCN(C/C=C/c2ccc(N(C)C)cc2)CC1	TRPC6 inhibitor -6.5 | HEK293 MPD ctr-2 inactive | HEK293 MPD ctr 2-2 inactive | TRPC4 ctr mod inactive | TRPC4 ctr inh 2 66% | TRPC6 inh conf 50% | TRPC6 act conf inactive
COc1ccc(OC)c(Nc2cc(C(=O)NCCCN3CCOCC3)c3ccccc3n2)c1	TRPC6 inhibitor -5.54 | HEK293 MPD ctr-2 inactive | HEK293 MPD ctr 2-2 inactive | TRPC4 ctr mod inactive | TRPC4 ctr inh 2 45.0% | TRPC6 inh conf inactive | TRPC6 act conf inactive
COCCNC(=O)CCSc1nc(-c2ccc(OC)cc2)cc(C(F)(F)F)n1	TRPC6 inhibitor -5.6 | HEK293 MPD ctr-2 inactive | HEK293 MPD ctr 2-2 inactive | TRPC4 ctr mod inactive | TRPC4 ctr inh 2 inactive | TRPC6 inh conf inactive | TRPC6 act conf inactive
COc1cccc(-c2cc(C(=O)NCCCN3CCOCC3)no2)c1	none
Cc1ccn2c(=O)c(C(=O)NCCCN3CCCC3=O)c(O)nc2c1	TRPC6 inhibitor -5.5 | HEK293 MPD ctr-2 -316% | HEK293 MPD ctr 2-2 inactive | TRPC4 ctr mod -45% | TRPC4 ctr inh 2 inactive | TRPC6 inh conf inactive | TRPC6 act conf inactive

High-throughput results deposited in PubChem by Johns Hopkins Ion Channel Center.
